The text below walks through data of ChEMBL document CHEMBL4673284, “Syntheses and anti-HIV and human cluster of differentiation 4 (CD4) down-modulating potencies of pyridine-fused cyclotriazadisulfonamide (CADA) compounds” (Bioorg Med Chem, 2020).

pIC50: −log10 of the molar value.

Series [1] is described as follows: Kinetic solubility of the compound in aqueous PBS buffer at H 7.4/2.5% DMSO incubated for 1 hr by nephelometry. It is filed as physicochemical. The settings on record: aqueous PBS buffer with 2.5% DMSO, pH 7.4, read-out: Kinetic_solubility. In a few lines: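 Compound from a 20 mM DMSO stock was diluted into PBS pH 7.4 at a constant 2.5% DMSO, then two-fold serially diluted in quadruplicate, with extra intermediate concentrations. Plates were shaken 2 min, held 1 h at 37 °C and shaken 3 min before nephelometry. Blank-subtracted scattering onset defined kinetic solubility.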

In series [2] the test system is Human immunodeficiency virus 1. Put plainly: Antiviral activity against HIV-1 NL4-3 infected in human MT-4 cells assessed as inhibition of viral replication by measuring inhibition of cell viability preincubated with cells for 15 mins followed by viral infection and measured after 4 days by MTS/PES assay. The format is functional, organism-based. The settings on record: Human immunodeficiency virus 1, NL4-3, MT4. In a few lines:
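HIV-1 NL4.3 (30 pg/well) was then added at 37 °C. After 4 days, viability was read by MTS/PES (absorbance 490 and 700 nm) and the IC50 for viral replication was calculated. Mean ± SD, n = 2 or 3.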

Series [3] can be described thus: Thermodynamic solubility of the compound in aqueous PBS buffer at pH 7.4 incubated for 72 hrs by shake flask method based UV-Vis absorption spectroscopy. To be noted: read-out: Therm_solubility. The format is physicochemical. In outline:
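Shake-flask method: 3–5 mg compound in 5 mL PBS pH 7.4 was agitated 72 h, with excess solid checked at 24 and 48 h. The solution was then filtered and the filtrate quantified by UV-Vis standard addition with Beer–Lambert. ε came from five-concentration methanol calibrations at λmax, fitted by linear least squares.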

For a further series, the system named is MT4. Put plainly: Cytotoxicity against human MT-4 cells assessed as inhibition of cell viability incubated for 48 hrs by MTS/PES assay. It is filed as cell-based. The settings on record: mt4, 48 h. In a few lines: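 Cytotoxicity: 10^4 MT-4 cells/well in DMEM with 10% FBS and 10 mM HEPES were exposed to compounds 48 h at 37 °C. CC50 was derived from the drop in viability measured by MTS/PES.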

For series [4], the target named is T-cell surface glycoprotein CD4 (Homo sapiens, UniProt P01730). Put plainly: Binding affinity to signal peptide of human CD4-YFP expressed in CHO-K1 cells assessed down-modulation of CD4 surface expression incubated for 24 hrs by flow cytometry. The format is cell-based. In outline:
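CHO cells stably expressing human CD4 C-terminally fused to YFP were exposed 24 h at 37 °C to 1:5 serial dilutions, washed, fixed in 1% formaldehyde and analysed by flow cytometry (488 nm laser). YFP MFI, minus non-transfected background, was expressed as % of untreated controls. IC50 is the concentration giving 50% down-modulation. Mean ± SD, n = 3.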

Series [5] relates to CD4 (surface expression down-modulation). Put plainly: Therapeutic index, ratio of CC50 for human MT-4 cells to IC50 for human CD4-YFP expressed in CHO-K1 cells assessed down-modulation of CD4 surface expression incubated for 24 hrs by flow cytometry. It is filed as toxicity, cell-based. The settings on record: read-out: Ratio CC50/IC50.

For `C=C1CN(S(=O)(=O)c2ccc(C)cc2)CCc2cc(OC)cc(n2)CCN(S(=O)(=O)c2ccc(C)cc2)C1.Cl`, in series [1], the solubility kinetic at 1 h was found to be 64 µM. Besides, the negative-log IC50 (pIC50) was 4.90 in series [2] and 5.73 in series [4]. In addition, the solubility thermodynamic at 72 h in series [3] was 28 µM. The CC50 in the series with MT4 is greater than 100000 nM.

With `C=C1CN(S(=O)(=O)c2ccc(C)cc2)CCc2cc(OCc3ccccc3)cc(n2)CCN(S(=O)(=O)c2ccc(C)cc2)C1`, the results for the pIC50 in series [2] and in series [4] were 5.66 and 6.38, respectively. Further, in the series on MT4, the CC50 was greater than 100000 nM.

For the compound `C=C1CN(S(=O)(=O)c2ccc(C)cc2)CCc2cc(OCC3CCCCC3)cc(n2)CCN(S(=O)(=O)c2ccc(C)cc2)C1.Cl`, in series [1], the solubility kinetic at 1 h came to 65 µM. In addition, the negative logarithm of the IC50 (pIC50) is 6.03 in series [2] and 6.89 in series [4]. Moreover, the cytotoxic concentration (CC50) in the series on MT4 was greater than 100000 nM.

On to `C=C1CN(S(=O)(=O)c2ccc(C)cc2)CCc2cc(-c3ccccc3)cc(n2)CCN(S(=O)(=O)c2ccc(C)cc2)C1.Cl`, for which the solubility kinetic at 1 h in series [1] amounted to 61 µM. Also, the negative logarithm of the IC50 (pIC50) is 5.61 in series [2] and 6.13 in series [4]. Besides, the CC50 with MT4 was greater than 100000 nM.

For the compound `Br.C=C1CN(S(=O)(=O)c2ccc(C)cc2)CCc2cc(O)cc(n2)CCN(S(=O)(=O)c2ccc(C)cc2)C1`, the negative logarithm of the IC50 (pIC50) was less than 4.30 in series [2] and 5.03 in series [4]. In series [3], the solubility thermodynamic at 72 h is 27 µM. Also, in the series on MT4, the CC50 is greater than 100000 nM.

Regarding `C=C1CN(S(=O)(=O)c2ccc(C)cc2)CCc2cc(CCCC)cc(n2)CCN(S(=O)(=O)c2ccc(C)cc2)C1`, the figures for the negative-log IC50 (pIC50) in series [2] and in series [4] were 5.62 and 6.27, respectively. Also, the selectivity ratio at 24 h in series [5] was greater than 100. Besides, in the series with MT4, the CC50 came out at 65800 nM.

Take `C=C1CN(S(=O)(=O)c2ccc(C)cc2)CCc2cc(CC)cc(n2)CCN(S(=O)(=O)c2ccc(C)cc2)C1`: the results for the pIC50 in series [2] and in series [4] were 5.47 and 6.07, respectively. In addition, the CC50 with MT4 is greater than 100000 nM.

On to `C=C1CN(S(=O)(=O)c2ccc(C)cc2)CCc2cc(CCC)cc(n2)CCN(S(=O)(=O)c2ccc(C)cc2)C1.Cl`, for which the negative-log IC50 (pIC50) in series [2] was 5.55; in series [4] it was 6.08. Further, the solubility thermodynamic at 72 h in series [3] turned out to be 18 µM. Besides, the CC50 in the series on MT4 is greater than 100000 nM.

On to `C=C1CN(S(=O)(=O)c2ccc(C)cc2)CCc2cc(OCC)cc(n2)CCN(S(=O)(=O)c2ccc(C)cc2)C1.Cl`, for which the solubility kinetic at 1 h in series [1] was determined as 54 µM. The pIC50 is 4.98 in series [2] and 5.82 in series [4]. In the series on MT4, the cytotoxic concentration (CC50) is greater than 100000 nM.

For the compound `C=C1CN(S(=O)(=O)c2ccc(C)cc2)CCc2cccc(n2)CCN(S(=O)(=O)c2ccc(C)cc2)C1`, the results for the negative logarithm of the IC50 (pIC50) in series [2] and in series [4] were less than 4.30 and 5.55, respectively. For the same compound, the CC50 in the series with MT4 was greater than 100000 nM.

As to `C=C1CN(S(=O)(=O)c2ccc(C)cc2)CCc2cc(C(C)(C)C)cc(n2)CCN(S(=O)(=O)c2ccc(C)cc2)C1.Cl`, the figures for the pIC50 in series [2] and in series [4] were 5.57 and 6.02, respectively. Moreover, the solubility thermodynamic at 72 h in series [3] stood at 20 µM. Besides, the 50% cytotoxic concentration (CC50) with MT4 was greater than 100000 nM.

With `C=C1CN(S(=O)(=O)c2ccc(C)cc2)CCc2cc(C)cc(n2)CCN(S(=O)(=O)c2ccc(C)cc2)C1`, the pIC50 was less than 4.30 in series [2] and 5.78 in series [4]. In addition, in the series with MT4, the CC50 is greater than 100000 nM.

Take `C=C1CN(S(=O)(=O)c2ccc(C)cc2)CCc2cc(CC(C)C)cc(n2)CCN(S(=O)(=O)c2ccc(C)cc2)C1.Cl`: the values for the negative-log IC50 (pIC50) in series [2] and in series [4] were 5.64 and 6.18, respectively. In addition, the selectivity ratio at 24 h in series [5] was greater than 100. Moreover, the solubility thermodynamic at 72 h in series [3] came out at 29 µM. Moreover, the cytotoxic concentration (CC50) in the series on MT4 turned out to be 87900 nM.

Regarding `C=C1CN(S(=O)(=O)c2ccc(N(C)C)cc2)CCc2cc(CC)cc(n2)CCN(S(=O)(=O)c2ccc(N(C)C)cc2)C1`, the values for the negative-log IC50 (pIC50) in series [2] and in series [4] were 5.96 and 6.66, respectively. For the same compound, in the series on MT4, the CC50 is greater than 100000 nM.

For the compound `C=C1CN(S(=O)(=O)c2ccc(C)cc2)CCCN(Cc2ccccc2)CCCN(S(=O)(=O)c2ccc(C)cc2)C1.Cl` [CYCLOTRIAZADISULFONAMIDE HYDROCHLORIDE], the solubility kinetic at 1 h in series [1] came to 43 µM. The pIC50 in series [2] was 5.77; in series [4], 6.48. For the same compound, the solubility thermodynamic at 72 h in series [3] turned out to be 11 µM. Also, the CC50 in the series on MT4 was greater than 100000 nM.
